Measurements reported in ChEMBL document CHEMBL3621107, “Ring fusion strategy for synthesis and lead optimization of sulfur-substituted anthra[1,2-c][1,2,5]thiadiazole-6,11-dione derivatives as promising scaffold of antitumor agents” (Eur J Med Chem, 2015).

Assays:
Type in all cases: functional
RPMI-8226 = test: Cytotoxicity against human RPMI8226 cells after 48 hrs by SRB assay; conditions: RPMI-8226, 48 h
Procedure, shortened: (§1)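 Second-stage NCI-60 panel run by the NCI Developmental Therapeutics Program, covering nine tumour subpanels. Five concentrations were tested: 0.01, 0.1, 1, 10 and 100 μM. Percentage growth at each level was plotted against log10 drug concentration. GI50, TGI and LC50 were read from these dose-response curves. Subpanel MID values were divided into the full-panel MID to give selectivity ratios.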

HOP-92 = test: Cytotoxicity against human HOP92 cells after 48 hrs by SRB assay; conditions: HOP-92, 48 h
Procedure, shortened: (§2)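 NCI-60 human tumour cell panel screen, second stage, run by the NCI Developmental Therapeutics Program. Compounds were tested at five concentrations (0.01, 0.1, 1, 10 and 100 μM). Percentage growth was plotted against log10 concentration for each cell line. GI50, TGI and LC50 were taken from these dose-response curves.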

SK-MEL-28 = test: Cytotoxicity against human SK-MEL-28 cells after 48 hrs by SRB assay; conditions: SK-MEL-28, 48 h; procedure, shortened: as §1
HOP-62 = test: Cytotoxicity against human HOP62 cells after 48 hrs by SRB assay; conditions: HOP-62, 48 h; procedure, shortened: as §2
[1] = Cytotoxicity against human non-small cell lung cancer cells assessed as growth inhibition after 48 hrs by SRB assay; conditions: Cancer cell lines
Procedure, shortened: (§3)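 Values come from the NCI-60 five-dose panel (0.01–100 µM). The subpanel MID is the mean GI50 over the lines of that tumour subpanel. The selectivity ratio is the full-panel MID divided by the subpanel MID; 3–6 is rated moderate and >6 high.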

MCF7 = test: Cytotoxicity against human MCF7 cells after 48 hrs by SRB assay; conditions: MCF7, 48 h; procedure, shortened: as §2
NCI-H226 = test: Cytotoxicity against human NCI-H226 cells after 48 hrs by SRB assay; conditions: NCI-H226, 48 h; procedure, shortened: as §1
HCT-15 = test: Cytotoxicity against human HCT15 cells after 48 hrs by SRB assay; conditions: HCT-15, 48 h; procedure, shortened: as §2
M14 = test: Cytotoxicity against human M14 cells after 48 hrs by SRB assay; conditions: M14, 48 h; procedure, shortened: as §2
SNB-19 = test: Cytotoxicity against human SNB19 cells after 48 hrs by SRB assay; conditions: SNB-19, 48 h; procedure, shortened: as §1
MDA-MB-231 = test: Cytotoxicity against human MDA-MB-231 cells after 48 hrs by SRB assay; conditions: MDA-MB-231, 48 h; procedure, shortened: as §1
HCC 2998 = test: Cytotoxicity against human HCC2998 cells after 48 hrs by SRB assay; conditions: HCC 2998, 48 h; procedure, shortened: as §2
Malme-3M = test: Cytotoxicity against human MALME-3M cells after 48 hrs by SRB assay; procedure, shortened: as §2
ACHN = test: Cytotoxicity against human ACHN cells after 48 hrs by SRB assay; procedure, shortened: as §2
BT-549 = test: Cytotoxicity against human BT549 cells after 48 hrs by SRB assay; conditions: BT-549, 48 h; procedure, shortened: as §2
HCT-116 = test: Cytotoxicity against human HCT116 cells after 48 hrs by SRB assay; conditions: HCT-116, 48 h; procedure, shortened: as §2
KM12 = test: Cytotoxicity against human KM12 cells after 48 hrs by SRB assay; conditions: KM12, 48 h; procedure, shortened: as §2
OVCAR-4 = test: Cytotoxicity against human OVCAR4 cells after 48 hrs by SRB assay; conditions: OVCAR-4, 48 h; procedure, shortened: as §1
[2] = Cytotoxicity against human breast cancer cells assessed as growth inhibition after 48 hrs by SRB assay; conditions: Cancer cell lines; procedure, shortened: as §3
LOX IMVI = test: Cytotoxicity against human LOXIMVI cells after 48 hrs by SRB assay; procedure, shortened: as §2
K562 = test: Cytotoxicity against human K562 cells after 48 hrs by SRB assay; conditions: K562, 48 h; procedure, shortened: as §2
[3] = Cytotoxicity against human leukemia cells assessed as growth inhibition after 48 hrs by SRB assay; conditions: Leukemia cell; procedure, shortened: as §3
OVCAR-5 = test: Cytotoxicity against human OVCAR5 cells after 48 hrs by SRB assay; conditions: OVCAR-5, 48 h; procedure, shortened: as §1
HL-60(TB) = test: Cytotoxicity against human HL-60(TB) cells after 48 hrs by SRB assay; conditions: HL-60, 48 h
Procedure, shortened: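 NCI Developmental Therapeutics Program 60-cell-line screen, second stage: cells exposed to five concentrations (0.01, 0.1, 1, 10 and 100 μM). Growth is plotted against log10 concentration for each line, and GI50, TGI and LC50 are read from the dose-response curves.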

A498 = test: Cytotoxicity against human A498 cells after 48 hrs by SRB assay; conditions: A498, 48 h; procedure, shortened: as §2
CAKI-1 = test: Cytotoxicity against human Caki1 cells after 48 hrs by SRB assay; conditions: CAKI-1, 48 h; procedure, shortened: as §2
MDA-MB-468 = test: Cytotoxicity against human MDA-MB-468 cells after 48 hrs by SRB assay; conditions: MDA-MB-468, 48 h; procedure, shortened: as §1
[4] = Cytotoxicity against human EKVX cells after 48 hrs by SRB assay; procedure, shortened: as §2
[5] = Cytotoxicity against human melanoma cells assessed as growth inhibition after 48 hrs by SRB assay; conditions: Melanoma cell; procedure, shortened: as §3
SF-295 = test: Cytotoxicity against human SF295 cells after 48 hrs by SRB assay; conditions: SF-295, 48 h; procedure, shortened: as §1
[6] = read-out: LC50 (the source's name)

O=C1c2ccccc2C(=O)c2c1cc(Sc1cccc(Cl)c1)c1nsnc21
GI50 (RPMI-8226): 1.42 µM | LC50 (RPMI-8226): > 100 µM | TGI (RPMI-8226): 6.32 µM | GI50 (HOP-92): 2.3 µM | LC50 (concentration giving 50% net cell kill) (HOP-92): 15.8 µM | TGI (HOP-92): 5.23 µM | GI50 (SK-MEL-28): 1.93 µM | TGI (SK-MEL-28): 4.19 µM | CC50 (SK-MEL-28; [6]): 9.09 µM | GI50 (HOP-62): 1.85 µM | LC50 (HOP-62): 8.81 µM | TGI (HOP-62): 4.04 µM | GI50 [1]: 5.84 µM | GI50 (MCF7): 1.3 µM | LC50 (concentration killing 50% of cells) (MCF7): 8.78 µM | TGI (MCF7): 3.37 µM | GI50 (NCI-H226): 2.39 µM | LC50 (concentration killing 50% of starting cells) (NCI-H226): 57.5 µM | TGI (NCI-H226): 6.06 µM | GI50 (HCT-15): 2.71 µM | LC50 (HCT-15): 47.1 µM | TGI (HCT-15): 11.3 µM | GI50 (M14): 1.66 µM | LC50 (M14): 6.94 µM | TGI (M14): 3.39 µM | GI50 (SNB-19): 8.64 µM | LC50 (SNB-19): 47.1 µM | TGI (SNB-19): 21.2 µM | GI50 (MDA-MB-231): 0.37 µM | LC50 (concentration killing 50% of cells) (MDA-MB-231): 31.6 µM | TGI (MDA-MB-231): 4.1 µM | GI50 (HCC 2998): 16.2 µM | LC50 (HCC 2998): 62.1 µM | TGI (HCC 2998): 31.7 µM | GI50 (Malme-3M): 1.98 µM | LC50 (Malme-3M): 6.85 µM | TGI (Malme-3M): 3.68 µM | GI50 (ACHN): 1.62 µM | LC50 (ACHN): 6.63 µM | TGI (ACHN): 3.27 µM | GI50 (BT-549): 3.27 µM | LC50 (BT-549): 40.3 µM | TGI (BT-549): 15.1 µM | GI50 (HCT-116): 0.44 µM | TGI (HCT-116): 2.66 µM | CC50 (HCT-116; [6]): 16.3 µM | GI50 (KM12): 12 µM | LC50 (concentration killing 50% of cells) (KM12): 65.7 µM | TGI (KM12): 28 µM | GI50 (OVCAR-4): 0.31 µM | LC50 (OVCAR-4): 6.71 µM | TGI (OVCAR-4): 0.94 µM | GI50 [2]: 1.52 µM | GI50 (LOX IMVI): 0.54 µM | TGI (LOX IMVI): 2.08 µM | CC50 (LOX IMVI; [6]): 5.73 µM | GI50 (K562): 2.41 µM | LC50 (K562): > 100 µM | TGI (K562): 7.27 µM | GI50 [3]: 1.59 µM | GI50 (OVCAR-5): 2.74 µM | LC50 (OVCAR-5): 68.2 µM | TGI (OVCAR-5): 6.08 µM | GI50 (HL-60(TB)): 2.51 µM | LC50 (HL-60(TB)): > 100 µM | TGI (HL-60(TB)): 6.71 µM | GI50 (A498): 13 µM | LC50 (concentration killing 50% of cells) (A498): 6.54 µM | TGI (A498): 29.2 µM | GI50 (CAKI-1): 2.67 µM | LC50 (concentration causing 50% net cell kill) (CAKI-1): > 100 µM | TGI (CAKI-1): 9.15 µM | GI50 (MDA-MB-468): 0.95 µM | LC50 (MDA-MB-468): 5.1 µM | TGI (MDA-MB-468): 2.23 µM | GI50 [4]: 16 µM | LC50 [4]: 55 µM | TGI [4]: 29.7 µM | GI50 [5]: 1.56 µM | GI50 (SF-295): 7.84 µM | LC50 (SF-295): 57.9 µM | TGI (SF-295): 22.9 µM
